The record followed here is ChEMBL document CHEMBL5154905, “Reversible Monoacylglycerol Lipase Inhibitors: Discovery of a New Class of Benzylpiperidine Derivatives” (J Med Chem, 2022).

Activity calls are given as the source filed them. No cut-off for these calls is given here.

A word on the IC50: it is the concentration at which inhibition is half-maximal. The term solubility denotes the concentration that dissolves in the medium under given conditions. The low end stands for little dissolved substance, the high end for much dissolved substance.

Data set [1] relates to PDAC-3. Nature of the data set: Antiproliferative activity against human PDAC-3 cells assessed as cell growth inhibition incubated for 72 hrs by sulforhodamine B assay. It counts as functional, cell-based. In short, it runs like this: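 Primary PDAC3 culture in RPMI-1640 with 10% newborn calf serum, penicillin/streptomycin, 37 °C, 5% CO2. Seeded 5000 cells/well; after 24 h exposed 72 h to MAGL inhibitor (0.1–50 μM, DMSO stock diluted in medium).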
(The SRB assay estimates cell density from bound dye.)

Data set [2] relates to PDAC-3. Nature of the data set: Induction of apoptosis in human PDAC-3 cells at IC50 measured after 72 hrs by Annexin-V/FITC staining based assay. Format: functional, cell-based. Put shortly: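 Fixed with paraformaldehyde, stained with annexin V/FITC in HEPES-buffered saline (pH 7.4) with 2.5 mM CaCl2. Fluorescence read at ex 485/em 535 nm and normalised to cell number from crystal violet staining (595 nm). Triplicate measurements, expressed relative to untreated control.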

Data set [3] deals with PDAC-3. Nature of the data set: Induction of apoptosis in human PDAC-3 cells assessed as increase in caspase-3 level at IC50 measured after 72 hrs by immunoassay. It counts as functional, cell-based. In short, it runs like this:
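Cell extracts assayed with a human active caspase-3 ELISA; absorbance 450 nm minus 540 nm. Quantified against a recombinant human caspase-3 standard curve. Triplicate measurements, expressed relative to untreated cells.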

In data set [4] the target is T1, Monoacylglycerol lipase ABHD6 (Mus musculus) (UniProt Q8R2Y0).
T1 sequence (whole entry): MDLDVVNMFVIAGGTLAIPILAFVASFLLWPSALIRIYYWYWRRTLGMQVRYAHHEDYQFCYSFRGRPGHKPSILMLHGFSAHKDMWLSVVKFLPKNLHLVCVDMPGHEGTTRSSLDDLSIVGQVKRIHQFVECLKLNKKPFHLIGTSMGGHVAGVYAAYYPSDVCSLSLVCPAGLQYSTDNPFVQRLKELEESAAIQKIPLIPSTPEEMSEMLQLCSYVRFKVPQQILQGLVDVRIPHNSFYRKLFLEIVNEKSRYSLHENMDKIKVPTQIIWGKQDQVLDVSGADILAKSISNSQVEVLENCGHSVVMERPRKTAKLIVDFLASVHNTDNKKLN
Nature of the data set: Inhibition of ABHD6 in mouse brain membrane at 10 uM using TAMRA-FP serine hydrolase probe as substrate preincubated for 25 mins followed by substrate addition and measured after 25 mins SDS-PAGE analysis. It counts as cell membranes. Conditions: time 50.0 min. Put shortly: (§1)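 Mouse half-brain membrane fraction (800g supernatants spun at 16000g, 4 °C; pellet in 50 mM Tris-HCl pH 7.4), diluted to 4 mg/mL in PBS. Preincubated 25 min at 25 °C with test agent (10 μM final) or DMSO, then TAMRA-FP (125 nM final) 25 min at 25 °C. Stopped in Laemmli buffer at 90 °C, run on 12% SDS-PAGE, in-gel fluorescence read. Coomassie confirmed loading. Three independent experiments.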

Data set [5] in a line: Stability of the compound in pooled human plasma at 3 mM measured up to 24 hrs by UV/LC-MS assay. Format: ADME, cell-free. Conditions: read-out: Stability.
Data set [6] in a line: Stability of the compound in MeOH solution at 500 uM measured up to 24 hrs by UV/LC-MS analysis. Format: physicochemical.
Data set [7] is described as follows: Apparent permeability of the compound in PBS buffer pH 7.4 assessed as membrane retention at 0.5 mM incubated for 5 hrs by PAMPA based UV/LC-MS analysis. Conditions: pH 7.4, 5 h, 500 µM. Format: ADME. (In PAMPA a lipid-coated filter parts donor from acceptor wells.)
Data set [8] can be described thus: Cytotoxicity against human hTERT-HPNE cells assessed as cell growth inhibition incubated for 72 hrs by sulforhodamine B assay. Format: toxicity, cell-based. In short, it runs like this: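 SRB growth-inhibition assay. Cells were seeded at 5000 per well and treated after 24 h, once a monolayer had formed, with MAGL inhibitors (0.1–50 μM) for 72 h. Cells were then fixed with trichloroacetic acid at 4 °C and stained with SRB. Bound dye was dissolved in Tris base and read at 490 and 540 nm. IC50 came from curve fitting.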

Data set [9] can be described thus: Stability of the compound in PBS buffer at pH 7.4 at 500 uM measured up to 24 hrs by UV/LC-MS analysis. It counts as physicochemical. Conditions: pH 7.4, 24 h.
A short description of data set [10]: Induction of apoptosis in human PDAC-2 cells assessed as fold change in apoptotic rate at IC50 measured after 72 hrs by Annexin-V/FITC staining based assay relative to control. It counts as functional. Put shortly:
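Then paraformaldehyde-fixed and stained with annexin V/FITC in HEPES/NaCl/CaCl2 buffer, pH 7.4. Fluorescence read at ex 485/em 535 nm, normalised to cell number by crystal violet (595 nm). Expressed relative to untreated control (=1). Triplicate, mean ± SEM.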

The test system of data set [11] is PDAC-3. Nature of the data set: Induction of apoptosis in human PDAC-3 cells assessed as reduction in Bcl-2 […] expression at 5 times IC50 incubated for 24 hrs by qRT-PCR analysis. It counts as functional, cell-based.
Data set [12] concerns PDAC-3. Nature of the data set: Antimigratory activity against human PDAC-3 cells assessed as reduction in MMP9 expression at 5 times IC50 incubated for 24 hrs by qRT-PCR analysis. Format: functional, cell-based. (In general: Real-time PCR tracks product formation cycle by cycle.)
In data set [13] the test system is PDAC-3. Nature of the data set: Synergistic antiproliferative activity against human PDAC-3 cells assessed as increase in ENT1 expression at 5 times IC50 incubated for 24 hrs in presence of gemcitabine by qRT-PCR analysis. Format: functional, cell-based.
Data set [14] can be described thus: Aqueous solubility of compound at 1 mg/ml incubated for 24 hrs by LC-MS/MS analysis. It counts as physicochemical. Conditions: buffer.
For data set [15], the target named is T2, Fatty-acid amide hydrolase 1 (Mus musculus) (UniProt O08914).
T2 sequence (whole entry): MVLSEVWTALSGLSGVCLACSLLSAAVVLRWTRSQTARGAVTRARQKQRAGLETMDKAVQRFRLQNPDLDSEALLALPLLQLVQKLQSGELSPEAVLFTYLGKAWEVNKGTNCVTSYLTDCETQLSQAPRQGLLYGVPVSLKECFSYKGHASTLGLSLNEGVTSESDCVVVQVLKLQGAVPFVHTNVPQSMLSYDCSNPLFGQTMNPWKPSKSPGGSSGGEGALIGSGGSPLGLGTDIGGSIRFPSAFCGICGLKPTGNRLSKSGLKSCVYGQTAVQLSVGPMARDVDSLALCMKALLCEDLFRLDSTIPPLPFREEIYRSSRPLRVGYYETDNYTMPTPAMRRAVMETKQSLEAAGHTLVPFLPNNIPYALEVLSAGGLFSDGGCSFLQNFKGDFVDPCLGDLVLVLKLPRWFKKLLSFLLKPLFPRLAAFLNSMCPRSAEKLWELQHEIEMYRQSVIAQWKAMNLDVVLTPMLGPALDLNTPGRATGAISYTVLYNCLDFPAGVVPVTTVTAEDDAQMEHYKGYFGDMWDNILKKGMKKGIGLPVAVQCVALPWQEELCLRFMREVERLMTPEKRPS
Nature of the data set: Inhibition of FAAH in mouse brain membrane at 10 uM using TAMRA-FP serine hydrolase probe as substrate preincubated for 25 mins followed by substrate addition and measured after 25 mins SDS-PAGE analysis. Format: cell membranes. Conditions: time 50.0 min. In short, it runs like this: as §1

Data set [16] concerns the target T3, Lysophosphatidylserine lipase ABHD12 (Mus musculus) (UniProt Q99LR1).
T3 sequence (whole entry): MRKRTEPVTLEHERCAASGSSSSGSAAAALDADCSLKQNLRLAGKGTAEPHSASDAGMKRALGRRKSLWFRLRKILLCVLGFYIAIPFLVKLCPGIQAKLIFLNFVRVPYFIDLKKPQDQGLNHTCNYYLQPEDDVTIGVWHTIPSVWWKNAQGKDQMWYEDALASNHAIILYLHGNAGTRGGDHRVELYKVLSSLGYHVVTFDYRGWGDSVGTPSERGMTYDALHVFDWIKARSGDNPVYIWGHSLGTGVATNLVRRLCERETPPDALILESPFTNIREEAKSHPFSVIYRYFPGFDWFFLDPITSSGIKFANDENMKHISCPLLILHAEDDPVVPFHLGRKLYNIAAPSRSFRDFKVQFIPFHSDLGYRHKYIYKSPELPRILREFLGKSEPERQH
Nature of the data set: Inhibition of ABHD12 in mouse brain membrane at 10 uM using TAMRA-FP serine hydrolase probe as substrate preincubated for 25 mins followed by substrate addition and measured after 25 mins SDS-PAGE analysis. Format: cell membranes. Conditions: time 50.0 min. Put shortly:
as §1

As to `O=C(Oc1ccc([N+](=O)[O-])cc1)N1CCC(C(O)(c2ccc3c(c2)OCO3)c2ccc3c(c2)OCO3)CC1`, the result with PDAC-3 [1], in the data set on PDAC-3 [2] and in the data set on PDAC-3 [3] was Active.
On to `CN(Cc1cccc(-c2ccncc2)c1)C(=O)Oc1ccc(-c2ccc(C(N)=O)cc2)cc1`, for which the inhibition result in data set [4] was “Active”.
As to `Nc1ccn([C@@H]2O[C@H](CO)[C@@H](O)C2(F)F)c(=O)n1`, the result in the data set with PDAC-3 [2] and in the data set on PDAC-3 [3] was Active.
For `O=C(OC(C(F)(F)F)C(F)(F)F)N1CCN(Cc2ccc(C(F)(F)F)cc2N2CCCC2)CC1`, the result in the data set with PDAC-3 [1], in the data set on PDAC-3 [2] and with PDAC-3 [3] was Active.
For the compound `O=C(c1cc(O)ccc1F)N1CCC(Cc2cccc(Oc3cc(C(F)(F)F)ccn3)c2)CC1`, the half-life at 3000 µM in data set [5] was greater than 1440 min. Further, the Stability in [6] and in data set [9] was greater than 24 h throughout. Besides, the R% in data set [7] was determined as 38.9%. The half-inhibitory concentration (IC50) at 72 h in data set [8] was greater than 20 µM. In addition, the outcome in the data set on PDAC-3 [2], in the data set on PDAC-3 [3], in the data set on PDAC-3 [11], in the data set with PDAC-3 [12] and in the data set with PDAC-3 [13] was Active. Also, the “fold change (FC)” value in [10] is 4. The compound also showed a logS0 in data set [14] of less than -8.676. For the same compound, the solubility in data set [14] is less than 1 ng/mL.
With `NC(=O)c1cccc(-c2cccc(OC(=O)NC3CCCCC3)c2)c1`, in data set [15], the inhibition result is “Active”.
Take `CCCCCCCCCCC[C@@H](C[C@@H]1OC(=O)[C@H]1CCCCCC)OC(=O)[C@H](CC(C)C)NC=O`: the inhibition entry in data set [4] and in data set [16] was “Active” each time.
Take `O=C(c1ccc(Sc2cccc(C(F)(F)F)c2)cc1)C1CCN(C(=O)c2cc(O)ccc2F)CC1`: in data set [5], the half-life at 3000 µM is greater than 1440 min. In data set [6], this compound showed a Stability greater than 24 h. The R% in data set [7] amounted to 52.6%. In addition, the Stability in data set [9] is greater than 24 h. In addition, in [14], the logS0 is reported as less than -8.702 and the solubility is less than 1 ng/mL.
